# Published values of several laboratories.
# Each line is one published result; the experiments were not run side by side.
# EGFR L858R/T790M: Epidermal growth factor receptor (EGFR, Homo sapiens, UniProt P00533, L858R/T790M)
# EGFR del746-750: Epidermal growth factor receptor (EGFR, Homo sapiens, UniProt P00533, del746-750)
# EGFR: Epidermal growth factor receptor (EGFR, Homo sapiens, UniProt P00533)
# EGFR G719S: Epidermal growth factor receptor (EGFR, Homo sapiens, UniProt P00533, G719S)
# EGFR L861Q: Epidermal growth factor receptor (EGFR, Homo sapiens, UniProt P00533, L861Q)
# EGFR G719C: Epidermal growth factor receptor (EGFR, Homo sapiens, UniProt P00533, G719C)
Structure (SMILES),target,test,conditions,measurement,result
CN([C@@H]1CCc2c(CC(=O)O)c3cc(S(C)(=O)=O)ccc3n2C1)S(=O)(=O)c1ccc(F)cc1,EGFR L858R/T790M,"cell-free assay, competition with immobilised ligand",1 µM,remaining binding,100%
COc1cc2ncnc3c2cc1OCCOCCOc1c(Cl)cccc1N3,EGFR del746-750,"enzyme activity, inhibitor, radiometric",1 µM,remaining activity,15%
COc1cc(Nc2c(C#N)cnc3cc(OCCCN4CCN(C)CC4)c(OC)cc23)c(Cl)cc1Cl,EGFR,cell-free assay,0.5 µM,remaining signal,3.84%
C=CC(=O)Nc1cc(Nc2nc(N3CCc4sccc4C3)c3cccnc3n2)c(OC)cc1N1CCN(CC)CC1,EGFR L858R/T790M,"enzyme activity, inhibitor, ELISA",0.1 µM,inhibition,23.4%
CN(c1nccc(-c2cnn3ncccc23)n1)C1CC1,EGFR del746-750,binding,1 µM,remaining binding,100%
O=C(O)c1cc(-c2ccc(C3CCNCC3)cc2)c2ccc(-c3ccc(C(F)(F)F)cc3)cc2c1,EGFR G719S,"cell-free assay, competition with immobilised ligand",1 µM,remaining binding,100%
C[C@@H]1CCN(c2nccc(-c3cnn4ncccc34)n2)C1,EGFR L858R/T790M,binding,1 µM,remaining binding,76%
Cc1ccc(NC(=O)c2ccc(C)c(C(F)(F)F)c2)cc1C#Cc1nn(C2CCC(O)CC2)c2ncnc(N)c12 (stereo not drawn),EGFR,cell-free assay,10 µM,remaining signal,11%
CCC(=O)Nc1cc(Nc2nc(N3CCc4sccc4C3)c3cccnc3n2)c(OC)cc1N1CCN(CC)CC1,EGFR L858R/T790M,"enzyme activity, inhibitor, ELISA",0.1 µM,inhibition,19.2%
Cc1cc(NC(=O)c2cccc3cc(-c4cccc5[nH]nc(N)c45)ccc23)ccc1F,EGFR L861Q,"enzyme activity, inhibitor",0.1 µM,activity vs control,95%
O=C1NC(c2ccccn2)Sc2ccccc21 (stereo not drawn),"Epidermal growth factor receptor (EGFR, Homo sapiens, UniProt P00533, A750P/del747-749)","cell-free assay, competition with immobilised ligand",1 µM,remaining binding,86%
N[C@H]1CCN(c2nccc(-c3cnn4ncccc34)n2)C1,EGFR G719C,binding,1 µM,remaining binding,88%
COc1ccc(COc2ccc(Cc3cnc(N)nc3N)cc2OC)cc1,EGFR,cell-free assay,0.5 µM,remaining signal,96.9%
COc1cc2ncnc(Nc3ccc(Oc4ccccc4)cc3C)c2cc1OC,EGFR L858R/T790M,"enzyme activity, inhibitor",1 µM,inhibition,26%
Cc1ccc(C(=O)Nc2ccc(CN3CCN(C)CC3)c(C(F)(F)F)c2)cc1C#Cc1cnc2cccnn12,"Epidermal growth factor receptor (EGFR, Homo sapiens, UniProt P00533, T790M)",cell-free assay,23.5 nM,remaining signal,94%
CN(C)CC#Cc1ccc(OCCCc2sc(N3CCc4cccc(C(=O)Nc5nc6ccccc6s5)c4C3)nc2C(=O)O)c(F)c1,EGFR G719C,"cell-free assay, competition with immobilised ligand",1 µM,remaining binding,91%
Cc1cnc(NC2CCOCC2)nc1-n1cnc(C(=O)NC(CN)c2cc(F)cc(Cl)c2)c1 (stereo not drawn),EGFR L861Q,"enzyme activity, inhibitor, radiometric",1 µM,remaining activity,108%
C[C@H](c1ccnc(Nc2nc3ccc(-c4cc(N(C)C)ncn4)cc3[nH]2)c1)N1CCN(C(=O)CC(F)(F)F)CC1,EGFR L861Q,"cell-free assay, competition with immobilised ligand",0.1 µM,remaining binding,76%
CN(CCCC(F)(F)F)c1nccc(-c2cnn3ncccc23)n1,EGFR L861Q,binding,1 µM,remaining binding,73%
Nc1ncnc2occ(-c3ccc(NC(=O)Nc4cc(C(F)(F)F)ccc4F)cc3)c12,EGFR G719S,cell-free assay,20 µM,remaining signal,11%
Cn1nc(C(=O)NCc2ccc(C(=O)O)cc2)cc1-c1ccc2[nH]ccc2c1,"Epidermal growth factor receptor (EGFR, Homo sapiens, UniProt P00533, del752-759)","cell-free assay, competition with immobilised ligand",0.1 µM,remaining binding,94%
